Columns and labels:
Assay type in all cases: functional
[1] = test system: NCI-H460; assay: Antiproliferative activity against human NCI-H460 cells at 100 uM after 48 hrs
[2] = test system: MCF7; assay: Antiproliferative activity against human MCF7 cells at 100 uM after 48 hrs
[3] = test system: SF-268; assay: Antiproliferative activity against human SF268 cells at 100 uM after 48 hrs
[4] = test system: LOX IMVI; assay: Growth inhibition of human LOX IMVI cells
How it was run: (§1)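 NCI full human tumour cell panel covering leukemia, melanoma, lung, colon, renal, ovarian, breast, prostate and CNS subpanels. Five concentrations at 10-fold dilution were used: 10^-4, 10^-5, 10^-6, 10^-7 and 10^-8 M. GI50, the concentration giving 50% inhibition of net cell growth, was determined for each cell line.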

[5] = test system: A549; assay: Growth inhibition of human A549 cells; how it was run: as §1
[6] = test system: EKVX; assay: Growth inhibition of human EKVX cells; how it was run: as §1
[7] = test system: OVCAR-8; assay: Growth inhibition of human OVCAR8 cells; how it was run: as §1
[8] = test system: COLO 205; assay: Growth inhibition of human COLO205 cells; how it was run: as §1
[9] = test system: BT-549; assay: Growth inhibition of human BT549 cells; how it was run: as §1
[10] = Growth inhibition of human NCI-50 cells; conditions: NCI full human tumour cell panel; how it was run: as §1
[11] = test system: MCF7; assay: Growth inhibition of human MCF7 cells; how it was run: as §1
[12] = test system: M14; assay: Growth inhibition of human M14 cells; how it was run: as §1
[13] = test system: MOLT-4; assay: Growth inhibition of human MOLT4 cells; how it was run: as §1
[14] = test system: SR; assay: Growth inhibition of human SR cells; how it was run: as §1
[15] = test system: NCI-H522; assay: Growth inhibition of human NCI-522 cells; how it was run: as §1

Row | SMILES | Activity [1] [%] | Activity [2] [%] | Activity [3] [%] | GI50 [10] [µM] | also measured
1 | Cc1cccc2c1nnc1c3ccccc3c(C#N)n21 | 118 | 72 | 105 |  | 
2 | N#Cc1c2ccccc2c2nnc3ccc(Cl)cc3n12 | 61 | 51 | 86 |  | 
3 | N#Cc1c2ccccc2c2nnc3ccccc3n12 | 21 | 26 | 95 | 33.9 | GI50 [4]: 6.46 µM; GI50 [5]: 13.5 µM; GI50 [6]: 12.6 µM; GI50 [7]: 11.2 µM; GI50 [8]: 9.33 µM; GI50 [9]: 12 µM; GI50 [11]: 14.1 µM; GI50 [12]: 14.8 µM
4 | COc1ccc2c(c1)nnc1c3ccccc3c(C#N)n21 | 86 | 63 | 104 |  | 
5 | N#Cc1c2ccccc2c2nnc3cc(C(F)(F)F)ccc3n12 | 6 | 65 | 82 | 53.7 | GI50 [11]: 10.7 µM
6 | N#Cc1c2ccccc2c2nnc3cc(Cl)c(Cl)cc3n12 | 17 | 80 | 68 | 49 | 
7 | N#Cc1c2ccccc2c2nnc3cc(Cl)ccc3n12 | 109 | 109 | 114 |  | 
8 | N#Cc1c2ccccc2c2nnc3ccc(C(F)(F)F)cc3n12 | 8 | 83 | 96 | 34.7 | GI50 [6]: ≤ 0.01 µM; GI50 [13]: 10.5 µM; GI50 [14]: 0.214 µM; GI50 [15]: 17 µM
9 | Cc1cc2nnc3c4ccccc4c(C#N)n3c2cc1C | 48 | 76 | 76 |  | 
10 | Cc1cccc2nnc3c4ccccc4c(C#N)n3c12 | 50 | 69 | 88 |  | 
